Assay results published in ChEMBL document CHEMBL4689842, “EUbOPEN Chemogenomics Library wave 1” (2021).
Several values for one entry are separate records, joined by “and”; a condition that tells them apart may be missing. Identical values can stand only once.

How the values were obtained:
Format in all cases: toxicity, cell-based
[1] = tested on: HEK-293T; experiment: Multiplex assay against HEK293T; settings: human, 10 µM, compound concentration 10 uM;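 as to Population Tubulin-Different-Phenotype (%): share of the cells with healthy nuclei that show this phenotype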
Summary of the method: (§1)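 Live cells were stained at seeding with Hoechst33342, BioTracker Green Microtubule Cytoskeleton Dye, MitoTracker Red and Annexin V Alexa Fluor 680, then imaged on a CQ1 microscope at 37°C and 5% CO2 after compound addition. CellPathfinder machine-learning gating split cells into Hoechst high-intensity objects or normal cells. Normal cells were split into healthy, pyknosed or fragmented nuclei, and pyknosed cells into mitotic or apoptotic. Tubulin, mitochondrial-mass and membrane-permeability phenotypes are per cents of healthy-nucleus cells.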

[2] = tested on: U2OS; experiment: Incucyte cell viability with U2OS; settings: human, 10 µM, compound concentration 10 uM; also: filed as whole numbers so only -1 and 0 and 1 occur
[3] = tested on: Fibroblast; experiment: Multiplex assay against human fibroblast; settings: 10 µM, compound concentration 10 uM; summary of the method: as §1
[4] = tested on: HEK-293T; experiment: Incucyte cell viability with HEK293T; settings: human, 10 µM, compound concentration 10 uM; also: filed as whole numbers so only -1 and 0 and 1 occur
[5] = tested on: Fibroblast; experiment: Incucyte cell viability with human fibroblast; settings: 10 µM, compound concentration 10 uM; also: filed as whole numbers so only -1 and 0 and 1 occur
[6] = tested on: U2OS; experiment: Multiplex assay against U2OS; settings: human, 10 µM, compound concentration 10 uM; summary of the method: as §1
[7] = 6 h, replicate number 1, timepoint 6 hours
[8] = 12 h, replicate number 1, timepoint 12 hours
[9] = 18 h, replicate number 1, timepoint 18 hours
[10] = 24 h, replicate number 1, timepoint 24 hours

C1=N/C2=N/c3ccc(OCCN4CCCC4)c(c3)COC/C=C\COCc3cccc(c3)C(=C1)N2
Population Fragmented Nuclei (%) ([1]; 12 h, replicate 1): 34% and 21% and 25% | Population Hoechst High Intensity Objects (%) ([1]; 12 h, replicate 1): 26% and 14% and 21% | Population Membrane Permeable-Phenotype (%) ([1]; 12 h, replicate 1): 14% and 13% and 0% | Population Normal (%) ([1]; 12 h, replicate 1): 73% and 85% and 78% | Population Pyknosed Nuclei (%) ([1]; 12 h, replicate 1): 52% and 47% and 73% | Total Cell Count ([1]; 12 h, replicate 1): 695 and 596 and 237 | Population Membrane Permeable-Phenotype (%) ([1]; 12 h, replicate 2): 4% and 5% | Population Mitochondria Different-Phenotype (%) ([1]; 12 h, replicate 2): 89% and 81% and 50% | Population Normal (%) ([1]; 12 h, replicate 2): 77% and 79% and 94% | Population Pyknosed Nuclei (%) ([1]; 12 h, replicate 2): 54% and 88% and 38% | Population Tubulin-Different-Phenotype (%) ([1]; 12 h, replicate 2): 82% and 72% and 94% | Population Apoptotic (%) ([1]; 24 h, replicate 1): 87% and 58% and 29% | Population Fragmented Nuclei (%) ([1]; 24 h, replicate 1): 30% and 38% and 21% | Population Hoechst High Intensity Objects (%) ([1]; 24 h, replicate 1): 20% and 21% and 14% | Population Membrane Permeable-Phenotype (%) ([1]; 24 h, replicate 1): 0% and 19% and 7% | Population Normal (%) ([1]; 24 h, replicate 1): 79% and 78% and 85% | Population Pyknosed Nuclei (%) ([1]; 24 h, replicate 1): 69% and 45% and 44% | Total Cell Count ([1]; 24 h, replicate 1): 253 and 698 and 607 | Population Hoechst High Intensity Objects (%) ([1]; 24 h, replicate 2): 19% and 13% and 7% | Population Mitochondria Different-Phenotype (%) ([1]; 24 h, replicate 2): 69% and 78% and 54% | Population Normal (%) ([1]; 24 h, replicate 2): 80% and 86% and 92% | Population Pyknosed Nuclei (%) ([1]; 24 h, replicate 2): 79% and 55% and 35% | Population Tubulin-Different-Phenotype (%) ([1]; 24 h, replicate 2): 100% and 87% and 94% | Population Apoptotic (%) ([1]; 48 h, replicate 1): 87% | Population Fragmented Nuclei (%) ([1]; 48 h, replicate 1): 37% | Population Healthy Nuclei (%) ([1]; 48 h, replicate 1): 0% | Population Hoechst High Intensity Objects (%) ([1]; 48 h, replicate 1): 26% | Population Membrane Permeable-Phenotype (%) ([1]; 48 h, replicate 1): 0% | Population Mitochondria Different-Phenotype (%) ([1]; 48 h, replicate 1): 0% | Population Mitotic Cells (%) ([1]; 48 h, replicate 1): 12% | Population Normal (%) ([1]; 48 h, replicate 1): 73% | Population Pyknosed Nuclei (%) ([1]; 48 h, replicate 1): 62% | Population Tubulin-Different-Phenotype (%) ([1]; 48 h, replicate 1): 0% | Total Cell Count ([1]; 48 h, replicate 1): 253 | Population Fragmented Nuclei (%) ([1]; 48 h, replicate 2): 17% | Population Healthy Nuclei (%) ([1]; 48 h, replicate 2): 18% | Population Hoechst High Intensity Objects (%) ([1]; 48 h, replicate 2): 15% | Population Membrane Permeable-Phenotype (%) ([1]; 48 h, replicate 2): 3% | Population Mitochondria Different-Phenotype (%) ([1]; 48 h, replicate 2): 81% | Population Normal (%) ([1]; 48 h, replicate 2): 84% | Population Pyknosed Nuclei (%) ([1]; 48 h, replicate 2): 64% | Population Tubulin-Different-Phenotype (%) ([1]; 48 h, replicate 2): 96% | Total Cell Count ([1]; 48 h, replicate 2): 212 | Growth Rate ([2]; 0 h, replicate number 1, timepoint 0 hours): 0 | Growth Rate [2, 7]: 0 | Growth Rate [2, 8]: 0 | Growth Rate [2, 9]: 0 | Growth Rate [2, 10]: 0 | Population Apoptotic (%) ([3]; 12 h, replicate 1): 82% and 50% and 69% | Population Fragmented Nuclei (%) ([3]; 12 h, replicate 1): 23% and 19% and 32% | Population Hoechst High Intensity Objects (%) ([3]; 12 h, replicate 1): 13% and 8% and 12% | Population Membrane Permeable-Phenotype (%) ([3]; 12 h, replicate 1): 0% and 2% and 3% | Population Mitotic Cells (%) ([3]; 12 h, replicate 1): 17% and 49% and 30% | Population Normal (%) ([3]; 12 h, replicate 1): 86% and 91% and 87% | Population Apoptotic (%) ([3]; 12 h, replicate 2): 68% and 44% and 90% | Population Fragmented Nuclei (%) ([3]; 12 h, replicate 2): 66% and 46% and 29% | Population Normal (%) ([3]; 12 h, replicate 2): 60% and 68% and 89% | Population Pyknosed Nuclei (%) ([3]; 12 h, replicate 2): 24% and 18% and 53% | Total Cell Count ([3]; 12 h, replicate 2): 108 and 72 and 71 | Population Apoptotic (%) ([3]; 24 h, replicate 1): 82% and 61% and 58% | Population Fragmented Nuclei (%) ([3]; 24 h, replicate 1): 35% and 32% and 34% | Population Hoechst High Intensity Objects (%) ([3]; 24 h, replicate 1): 15% and 6% and 13% | Population Mitotic Cells (%) ([3]; 24 h, replicate 1): 17% and 38% and 41% | Population Normal (%) ([3]; 24 h, replicate 1): 84% and 93% and 86% | Population Tubulin-Different-Phenotype (%) ([3]; 24 h, replicate 1): 54% and 82% | Population Apoptotic (%) ([3]; 24 h, replicate 2): 92% and 57% and 96% | Population Hoechst High Intensity Objects (%) ([3]; 24 h, replicate 2): 37% and 28% and 32% | Population Normal (%) ([3]; 24 h, replicate 2): 62% and 71% and 67% | Total Cell Count ([3]; 24 h, replicate 2): 98 and 77 and 69 | Population Apoptotic (%) ([3]; 48 h, replicate 1): 87% | Population Fragmented Nuclei (%) ([3]; 48 h, replicate 1): 50% | Population Healthy Nuclei (%) ([3]; 48 h, replicate 1): 24% | Population Hoechst High Intensity Objects (%) ([3]; 48 h, replicate 1): 20% | Population Membrane Permeable-Phenotype (%) ([3]; 48 h, replicate 1): 25% | Population Mitochondria Different-Phenotype (%) ([3]; 48 h, replicate 1): 31% | Population Mitotic Cells (%) ([3]; 48 h, replicate 1): 12% | Population Normal (%) ([3]; 48 h, replicate 1): 79% | Population Pyknosed Nuclei (%) ([3]; 48 h, replicate 1): 24% | Population Tubulin-Different-Phenotype (%) ([3]; 48 h, replicate 1): 50% | Total Cell Count ([3]; 48 h, replicate 1): 82 | Population Apoptotic (%) ([3]; 48 h, replicate 2): 94% | Population Fragmented Nuclei (%) ([3]; 48 h, replicate 2): 68% | Population Healthy Nuclei (%) ([3]; 48 h, replicate 2): 5% | Population Hoechst High Intensity Objects (%) ([3]; 48 h, replicate 2): 14% | Population Membrane Permeable-Phenotype (%) ([3]; 48 h, replicate 2): 0% | Population Mitochondria Different-Phenotype (%) ([3]; 48 h, replicate 2): 100% | Population Mitotic Cells (%) ([3]; 48 h, replicate 2): 5% | Population Normal (%) ([3]; 48 h, replicate 2): 85% | Population Pyknosed Nuclei (%) ([3]; 48 h, replicate 2): 25% | Population Tubulin-Different-Phenotype (%) ([3]; 48 h, replicate 2): 75% | Total Cell Count ([3]; 48 h, replicate 2): 78 | Growth Rate [4, 7]: 0 | Growth Rate [4, 8]: 0 | Growth Rate [4, 9]: 0 | Growth Rate [4, 10]: 0 | Growth Rate [5, 7]: 0 | Growth Rate [5, 8]: 0 | Growth Rate [5, 9]: 0 | Growth Rate [5, 10]: 0 | Population Apoptotic (%) ([6]; 12 h, replicate 1): 87% and 88% and 55% | Population Fragmented Nuclei (%) ([6]; 12 h, replicate 1): 35% and 19% and 20% | Population Hoechst High Intensity Objects (%) ([6]; 12 h, replicate 1): 6% and 13% | Population Normal (%) ([6]; 12 h, replicate 1): 93% and 86% | Population Pyknosed Nuclei (%) ([6]; 12 h, replicate 1): 44% and 67% and 25% | Population Tubulin-Different-Phenotype (%) ([6]; 12 h, replicate 1): 94% and 60% | Total Cell Count ([6]; 12 h, replicate 1): 194 and 177 and 149 | Population Apoptotic (%) ([6]; 12 h, replicate 2): 90% and 68% | Population Fragmented Nuclei (%) ([6]; 12 h, replicate 2): 53% and 29% | Population Hoechst High Intensity Objects (%) ([6]; 12 h, replicate 2): 16% and 10% and 7% | Population Normal (%) ([6]; 12 h, replicate 2): 83% and 89% and 92% | Population Pyknosed Nuclei (%) ([6]; 12 h, replicate 2): 27% and 53% and 22% | Population Tubulin-Different-Phenotype (%) ([6]; 12 h, replicate 2): 55% and 100% and 43% | Total Cell Count ([6]; 12 h, replicate 2): 154 and 71 and 158 | Population Apoptotic (%) ([6]; 24 h, replicate 1): 98% and 82% | Population Fragmented Nuclei (%) ([6]; 24 h, replicate 1): 23% and 31% and 11% | Population Hoechst High Intensity Objects (%) ([6]; 24 h, replicate 1): 14% and 15% | Population Mitochondria Different-Phenotype (%) ([6]; 24 h, replicate 1): 100% and 88% and 63% | Population Normal (%) ([6]; 24 h, replicate 1): 85% and 84% | Population Pyknosed Nuclei (%) ([6]; 24 h, replicate 1): 75% and 54% and 32% | Population Tubulin-Different-Phenotype (%) ([6]; 24 h, replicate 1): 100% and 88% and 69% | Total Cell Count ([6]; 24 h, replicate 1): 179 and 191 and 200 | Population Apoptotic (%) ([6]; 24 h, replicate 2): 100% and 96% and 88% | Population Membrane Permeable-Phenotype (%) ([6]; 24 h, replicate 2): 50% and 81% and 33% | Population Mitochondria Different-Phenotype (%) ([6]; 24 h, replicate 2): 20% and 57% | Population Mitotic Cells (%) ([6]; 24 h, replicate 2): 0% and 3% and 11% | Population Normal (%) ([6]; 24 h, replicate 2): 83% and 67% and 90% | Population Tubulin-Different-Phenotype (%) ([6]; 24 h, replicate 2): 40% and 61% | Total Cell Count ([6]; 24 h, replicate 2): 154 and 69 and 193 | Population Apoptotic (%) ([6]; 48 h, replicate 1): 100% | Population Fragmented Nuclei (%) ([6]; 48 h, replicate 1): 28% | Population Healthy Nuclei (%) ([6]; 48 h, replicate 1): 1% | Population Hoechst High Intensity Objects (%) ([6]; 48 h, replicate 1): 16% | Population Membrane Permeable-Phenotype (%) ([6]; 48 h, replicate 1): 100% | Population Mitochondria Different-Phenotype (%) ([6]; 48 h, replicate 1): 100% | Population Mitotic Cells (%) ([6]; 48 h, replicate 1): 0% | Population Normal (%) ([6]; 48 h, replicate 1): 83% | Population Pyknosed Nuclei (%) ([6]; 48 h, replicate 1): 70% | Population Tubulin-Different-Phenotype (%) ([6]; 48 h, replicate 1): 100% | Total Cell Count ([6]; 48 h, replicate 1): 162 | Population Fragmented Nuclei (%) ([6]; 48 h, replicate 2): 19% | Population Healthy Nuclei (%) ([6]; 48 h, replicate 2): 33% | Population Hoechst High Intensity Objects (%) ([6]; 48 h, replicate 2): 37% | Population Membrane Permeable-Phenotype (%) ([6]; 48 h, replicate 2): 92% | Population Mitochondria Different-Phenotype (%) ([6]; 48 h, replicate 2): 92% | Population Normal (%) ([6]; 48 h, replicate 2): 62% | Population Pyknosed Nuclei (%) ([6]; 48 h, replicate 2): 47% | Population Tubulin-Different-Phenotype (%) ([6]; 48 h, replicate 2): 92% | Total Cell Count ([6]; 48 h, replicate 2): 70
